Test results published in ChEMBL document CHEMBL4613270, “Structure-Activity Relationship Study Enables the Discovery of a Novel Berberine Analogue as the RXRα Activator to Inhibit Colon Cancer” (J Med Chem, 2020).
Calls of active or inactive are those of the source. The rule behind the calls is not given here.

Columns and labels:
KM12C [1] = test: Inhibition of cell proliferation of human KM12C cells at 25 to 50 uM incubated for 15 hrs by EdU assay; assay type: functional, cell-based
Procedure, shortened: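 KM12C cells grown in MEM with 10% FBS, penicillin/streptomycin, nonessential amino acids and vitamins at 37 °C, 5% CO2. Proliferation was scored with an EdU incorporation kit, and cells were examined under a fluorescence microscope.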

SW-620 = test: Inhibition of cell proliferation of human SW620 cells at 40 to 80 uM incubated for 15 hrs by EdU assay; assay type: functional, cell-based
Procedure, shortened: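 Colon cancer cells treated for 15 h. Proliferation measured in 96-well plates using an EdU incorporation kit, with cells examined under a fluorescence microscope.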

[2] = target: T1, Retinoic acid receptor RXR-alpha (Homo sapiens) (UniProt P19793); test: Activation of RXRalpha in human KM12C cells assessed as […] protein expression at 25 to 50 uM incubated for 15 hrs by Western blot analysis; assay type: cell-based
T1 sequence (whole entry): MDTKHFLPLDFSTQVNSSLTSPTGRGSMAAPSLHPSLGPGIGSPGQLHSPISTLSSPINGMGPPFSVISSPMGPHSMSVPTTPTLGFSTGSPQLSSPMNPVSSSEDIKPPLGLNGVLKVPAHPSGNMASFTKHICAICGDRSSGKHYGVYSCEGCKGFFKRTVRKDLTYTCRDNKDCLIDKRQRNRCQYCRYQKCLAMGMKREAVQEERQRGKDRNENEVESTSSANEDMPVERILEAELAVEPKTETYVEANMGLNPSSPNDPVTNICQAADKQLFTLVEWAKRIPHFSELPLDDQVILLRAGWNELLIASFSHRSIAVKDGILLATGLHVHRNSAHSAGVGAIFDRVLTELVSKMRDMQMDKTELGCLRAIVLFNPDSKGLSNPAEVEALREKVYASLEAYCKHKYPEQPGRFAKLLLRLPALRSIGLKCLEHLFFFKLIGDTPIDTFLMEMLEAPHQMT

[3] = target: T1, Retinoic acid receptor RXR-alpha (Homo sapiens); test: Activation of RXRalpha in human HCT116 cells assessed as […] protein expression at 30 to 60 uM incubated for 15 hrs by Western blot analysis; assay type: cell-based; settings: HCT-116
[4] = target: T1, Retinoic acid receptor RXR-alpha (Homo sapiens); test: Activation of RXRalpha in human SW620 cells assessed as […] in PCNA protein expression at 40 to 80 uM incubated for 15 hrs by Western blot analysis; assay type: cell-based; settings: SW-620
[5] = target: T1, Retinoic acid receptor RXR-alpha (Homo sapiens); test: Activation of RXRalpha in human SW620 cells assessed as increase transactivational activity on RXRE at 40 to 80 uM incubated for 15 hrs by luciferase reporter gene assay; assay type: cell-based; settings: SW-620
Procedure, shortened: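 Endogenous RXRα transactivation on an RXRE luciferase reporter, lipofection-transfected; compound added 20 h post-transfection for 15 h; lysis in passive lysis buffer at 4 °C, 1 h; firefly and Renilla luciferase activities read by dual-luciferase assay.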

[6] = target: T1, Retinoic acid receptor RXR-alpha (Homo sapiens); test: Binding affinity to His-tagged RXRalpha LBD (unknown origin) expressed in Escherichia coli strain BL21 (DE3) at 200 uM by STD-NMR spectroscopy
KM12C [7] = test: Inhibition of cell proliferation of human KM12C cells up to 100 uM in presence of RXRalpha shRNA incubated for 15 hrs by MTT assay; assay type: functional, cell-based
Procedure, shortened: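 KM12C cells were transfected with control or RXRα-targeting shRNA, seeded at 1×10^4 cells/well and incubated overnight at 37 °C. Compound was then added for 15 h. MTT (5 mg/mL stock) was incubated 4 h at 37 °C, formazan dissolved in DMSO, and absorbance read at 570 nm.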

[8] = target: T1, Retinoic acid receptor RXR-alpha (Homo sapiens); test: Activation of RXRalpha in human KM12C cells assessed as reduction in Cdc2 protein expression at 25 to 50 uM incubated for 15 hrs in presence of RXRalpha shRNA by Western blot analysis; assay type: cell-based
[9] = target: T1, Retinoic acid receptor RXR-alpha (Homo sapiens); test: Activation of RXRalpha in human KM12C cells assessed as reduction in Cdc2 mRNA expression at 25 to 50 uM incubated for 15 hrs in presence of RXRalpha shRNA by real-time PCR analysis; assay type: cell-based
[10] = target: T1, Retinoic acid receptor RXR-alpha (Homo sapiens); test: Activation of RXRalpha in human KM12C cells assessed as increase in p21 (WAF1/CIP1) protein expression at 25 to 50 uM incubated for 15 hrs in presence of RXRalpha shRNA by Western blot analysis; assay type: cell-based
[11] = target: T1, Retinoic acid receptor RXR-alpha (Homo sapiens); test: Activation of RXRalpha in human KM12C cells assessed as […] crease in p21 (WAF1/CIP1) mRNA expression at 25 to 50 uM incubated for 15 hrs in presence of RXRalpha shRNA by real-time PCR analysis; assay type: cell-based
[12] = Toxicity in human HIEC6 cells assessed a reduction in cell viability at 6.25 to 100 uM incubated for 15 hrs by MTT assay; assay type: cell-based
Procedure, shortened: (§1)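 HIEC-6 cells grown in MEM with 4% FBS, HEPES, GlutaMAX and 10 ng/mL EGF. MEF cells grown in DMEM high glucose with 10% FBS. Cells plated at 1×10⁴ per well and treated with a concentration series for 15 h. Viability read by MTT: 4 h at 37 °C, DMSO solubilization, absorbance at 570 nm.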

MEF = test: Toxicity in mouse MEF cells assessed a reduction in cell viability at 6.25 to 100 uM incubated for 15 hrs by MTT assay; assay type: cell-based; procedure, shortened: as §1

SMILES: COc1ccc2c(c1)CC[n+]1cc3c(OC)cccc3cc1-2.[Cl-]
- inhibition (KM12C [1]): Active
- inhibition (SW-620): Active
- Activity [2]: Active
- Activity [3]: Active
- Activity [4]: Active
- Activity [5]: Active
- Activity [6]: Active
- inhibition (KM12C [7]): inactive
- Activity [8]: inactive
- Activity [9]: inactive
- Activity [10]: inactive
- Activity [11]: inactive
- Activity [12]: Non-Toxic
- Activity (MEF): Non-Toxic
